This note sets out measurements from ChEMBL document CHEMBL1781898, “Orally active achiral N-hydroxyformamide inhibitors of ADAM-TS4 (aggrecanase-1) and ADAM-TS5 (aggrecanase-2) for the treatment of osteoarthritis” (Bioorg Med Chem Lett, 2011).

Structures are written as SMILES.

Broadly, the IC50 is the midpoint of a concentration-inhibition curve. A word on the bioavailability: it is the share of a dose that reaches the circulation, judged against a reference dose that is usually intravenous. Read a low bioavailability as poor availability.

In data set [1] the target is T1, A disintegrin and metalloproteinase with thrombospondin motifs 5 (Homo sapiens, UniProt Q9UNA0).
T1 sequence (Q9UNA0 whole entry): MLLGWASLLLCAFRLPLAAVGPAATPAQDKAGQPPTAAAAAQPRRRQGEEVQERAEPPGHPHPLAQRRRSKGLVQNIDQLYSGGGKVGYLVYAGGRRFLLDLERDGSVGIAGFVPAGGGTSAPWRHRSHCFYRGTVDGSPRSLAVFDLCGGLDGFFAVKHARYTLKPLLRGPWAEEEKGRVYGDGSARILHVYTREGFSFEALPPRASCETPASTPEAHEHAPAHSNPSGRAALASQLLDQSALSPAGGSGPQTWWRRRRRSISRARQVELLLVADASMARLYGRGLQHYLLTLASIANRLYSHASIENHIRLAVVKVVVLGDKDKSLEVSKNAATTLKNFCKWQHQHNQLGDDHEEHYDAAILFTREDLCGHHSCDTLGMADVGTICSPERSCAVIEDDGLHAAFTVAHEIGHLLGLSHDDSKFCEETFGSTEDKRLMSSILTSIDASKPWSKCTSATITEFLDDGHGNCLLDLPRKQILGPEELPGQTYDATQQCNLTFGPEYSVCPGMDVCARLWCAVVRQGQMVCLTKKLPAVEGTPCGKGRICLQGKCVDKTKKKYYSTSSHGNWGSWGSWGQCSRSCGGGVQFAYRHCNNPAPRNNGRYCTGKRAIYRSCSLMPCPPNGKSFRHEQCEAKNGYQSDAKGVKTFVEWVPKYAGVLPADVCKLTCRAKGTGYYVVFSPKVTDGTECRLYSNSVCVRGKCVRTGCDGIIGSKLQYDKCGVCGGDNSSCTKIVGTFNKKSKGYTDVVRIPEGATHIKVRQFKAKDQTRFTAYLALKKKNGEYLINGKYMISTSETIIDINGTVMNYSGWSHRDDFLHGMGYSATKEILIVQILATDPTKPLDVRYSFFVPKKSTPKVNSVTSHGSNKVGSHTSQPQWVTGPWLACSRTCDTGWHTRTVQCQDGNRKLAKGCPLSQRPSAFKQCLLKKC
The data set can be described thus: Inhibition of ADAMTS-5 assessed as substrate cleavage after 16 hrs by fluorescence assay. The essentials:
(§1)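 Enzyme inhibition IC50s derived from at least six measurements, standard errors normally <5% within an assay; a standard compound run to keep assay-to-assay variability within twofold.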

Data set [2] has as its target T2, Interstitial collagenase (Homo sapiens, UniProt P03956).
T2 sequence (P03956 whole entry): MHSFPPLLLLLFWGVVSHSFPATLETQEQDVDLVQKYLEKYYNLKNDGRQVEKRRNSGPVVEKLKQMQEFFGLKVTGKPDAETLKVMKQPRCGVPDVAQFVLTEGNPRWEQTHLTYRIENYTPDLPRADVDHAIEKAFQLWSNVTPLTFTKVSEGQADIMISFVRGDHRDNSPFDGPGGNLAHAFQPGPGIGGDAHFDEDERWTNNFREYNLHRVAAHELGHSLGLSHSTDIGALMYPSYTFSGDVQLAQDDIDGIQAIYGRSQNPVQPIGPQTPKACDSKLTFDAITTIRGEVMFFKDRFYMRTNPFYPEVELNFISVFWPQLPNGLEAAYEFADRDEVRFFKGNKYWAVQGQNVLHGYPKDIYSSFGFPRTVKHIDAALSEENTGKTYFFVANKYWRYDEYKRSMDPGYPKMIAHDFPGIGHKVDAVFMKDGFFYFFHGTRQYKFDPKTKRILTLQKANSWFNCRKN
The data set can be described thus: Inhibition of recombinant human MMP-1 assessed as substrate cleavage after 20 hrs by fluorescence assay. The essentials:
as §1

In data set [3] the target is Matrix metalloproteinase-9 (Homo sapiens, UniProt P14780). The data set can be described thus: Inhibition of recombinant human MMP-9 assessed as substrate cleavage after 20 hrs by fluorescence assay. The essentials: as §1
The nature of data set [4]: Volume of distribution at steady state in rat at 2 mg/kg, iv. In kind it is ADME, organism-based. The arrangement: dose 2 mg/kg, route intravenous. Particulars: in vivo, read-out: Vdss. The essentials: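 Rat iv PK: 2 mg/kg iv, n = 2 animals; clearance, half-life and Vdss determined.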
A short description of data set [5]: Clearance in mouse. In kind it is ADME, organism-based. Particulars: in vivo.
A short description of data set [6]: Clearance in rat at 2 mg/kg, iv and 3 to 10 mg/kg, po. In kind it is ADME, organism-based. Particulars: in vivo.
Data set [7] in a line: Clearance in dog at 1 mg/kg, iv and 1 mg/kg, po. The data set is classed as ADME, organism-based, Canis lupus familiaris. Particulars: in vivo.
Data set [8] is described as follows: Oral bioavailability in mouse. The data set is classed as ADME, organism-based. Particulars: in vivo.
A short description of data set [9]: Oral bioavailability in dog. The data set is classed as ADME, organism-based, Canis lupus familiaris. Particulars: in vivo.

Matrix metalloproteinase-9, sequence (P14780 whole entry): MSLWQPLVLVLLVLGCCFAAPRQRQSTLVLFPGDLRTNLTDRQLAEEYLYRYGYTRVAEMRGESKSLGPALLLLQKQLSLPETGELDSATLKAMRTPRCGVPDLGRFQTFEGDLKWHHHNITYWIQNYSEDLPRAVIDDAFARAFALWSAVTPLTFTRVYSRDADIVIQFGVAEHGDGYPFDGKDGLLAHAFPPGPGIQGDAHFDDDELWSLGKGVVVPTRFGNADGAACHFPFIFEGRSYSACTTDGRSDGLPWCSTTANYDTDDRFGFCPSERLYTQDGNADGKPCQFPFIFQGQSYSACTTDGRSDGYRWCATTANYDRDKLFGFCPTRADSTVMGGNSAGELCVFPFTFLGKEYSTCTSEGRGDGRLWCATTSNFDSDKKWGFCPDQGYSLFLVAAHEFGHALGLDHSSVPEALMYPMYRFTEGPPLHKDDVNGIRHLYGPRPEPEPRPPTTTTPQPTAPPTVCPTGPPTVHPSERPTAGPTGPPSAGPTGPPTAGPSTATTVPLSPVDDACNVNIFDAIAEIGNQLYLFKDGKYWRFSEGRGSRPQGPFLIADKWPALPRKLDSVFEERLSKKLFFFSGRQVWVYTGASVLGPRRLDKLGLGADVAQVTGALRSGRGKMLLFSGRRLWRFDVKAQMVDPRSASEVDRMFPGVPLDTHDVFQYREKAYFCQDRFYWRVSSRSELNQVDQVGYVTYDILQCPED

For the molecule `Cc1noc(C)c1CCC1CCN(S(=O)(=O)CC2(N(O)C=O)CCOCC2)CC1`, the concentration for half-maximal inhibition (IC50) in [1] was 0.86 µM; in [2], over 10 µM; in [3] it was over 25 µM. Further, the Vd in data set [4] was found to be 3 L/kg. Besides, the clearance in data set [5] was 30 mL/min/kg; in [6] it was 24 mL/min/kg; in [7], 13 mL/min/kg. For the same molecule, the results for the bioavailability in data set [8] and in [9] were 54% and 52%, respectively.
